Assay results: ChEMBL document CHEMBL1154428, “Cloning, nucleotide sequencing, and analysis of the AcrAB-TolC efflux pump of Enterobacter cloacae and determination of its involvement in antibiotic resistance in a clinical isolate” (2007)
In brackets after ≈: the same amount, converted by molar mass.

Assays:
[1] = tested on: Enterobacter cloacae; assay: Antibacterial activity against drug-resistant Enterobacter cloacae EcDC64 isolate expressing AcrAB-TolC efflux pump by Etest; format: functional
[2] = tested on: Enterobacter cloacae; assay: Antibacterial activity against drug-resistant Enterobacter cloacae EcDC64 isolate expressing AcrAB-TolC efflux pump in presence of 20 ug/ml efflux pump inhibitor Phe-Arg-beta-naphthylamide by Etest
[3] = tested on: Enterobacter cloacae; assay: Antibacterial activity against drug-resistant AcrAB-TolC efflux pump deficient Enterobacter cloacae EcdeltaacrA isolate by Etest; format: functional
[4] = tested on: Enterobacter cloacae; assay: Antibacterial activity against drug-resistant AcrAB-TolC efflux pump deficient Enterobacter cloacae EcdeltaacrA isolate in presence of 20 ug/ml efflux pump inhibitor Phe-Arg-beta-naphthylamide by Etest; format: functional
[5] = tested on: Enterobacter cloacae; assay: Antibacterial activity against drug-resistant AcrAB-TolC efflux pump deficient Enterobacter cloacae EcdeltaacrA isolate expressing pAP2 plasmid containing Enterobacter cloacae acrA gene by Etest; format: functional
[6] = tested on: Enterobacter cloacae; assay: Antibacterial activity against drug-resistant AcrAB-TolC efflux pump deficient Enterobacter cloacae EcdeltaacrA isolate expressing pACYC184 plasmid by Etest; format: functional
[7] = tested on: Enterobacter cloacae; assay: Antibacterial activity against drug-resistant AcrAB-TolC efflux pump deficient Enterobacter cloacae EcdeltaacrA isolate expressing pAP3 plasmid containing Enterobacter aerogenes acrR gene by Etest; format: functional
[8] = tested on: Enterobacter cloacae; assay: Antibacterial activity against drug-resistant AcrAB-TolC efflux pump deficient Enterobacter cloacae EcdeltaacrA isolate expressing pBGS18 plasmid by Etest; format: functional
[9] = tested on: Enterobacter cloacae; assay: Antibacterial activity against drug-resistant Enterobacter cloacae EcDC64 isolate expressing AcrAB-TolC efflux pump by standard disk diffusion method; format: functional
Method in brief: (§1)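 Standard disk diffusion on Mueller-Hinton agar with telithromycin, fusidic acid, novobiocin, nalidixic acid, rifampin and norfloxacin disks. The read-out is the inhibition zone diameter in mm. The acrA-deleted strain was complemented with acrA on pAP-2, and pACYC184 served as the empty vector.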

[10] = tested on: Enterobacter cloacae; assay: Antibacterial activity against drug-resistant Enterobacter cloacae EcDC64 isolate expressing AcrAB-TolC efflux pump in presence of 20 ug/ml efflux pump inhibitor Phe-Arg-beta-naphthylamide by standard disk diffusion method; format: functional; method in brief: as §1
[11] = tested on: Enterobacter cloacae; assay: Antibacterial activity against drug-resistant AcrAB-TolC efflux pump deficient Enterobacter cloacae EcdeltaacrA isolate by standard disk diffusion method; format: functional; method in brief: as §1
[12] = tested on: Enterobacter cloacae; assay: Antibacterial activity against drug-resistant AcrAB-TolC efflux pump deficient Enterobacter cloacae EcdeltaacrA isolate in presence of 20 ug/ml efflux pump inhibitor Phe-Arg-beta-naphthylamide by standard disk diffusion method; format: functional; method in brief: as §1
[13] = tested on: Enterobacter cloacae; assay: Antibacterial activity against drug-resistant AcrAB-TolC efflux pump deficient Enterobacter cloacae EcdeltaacrA isolate expressing pAP2 plasmid containing Enterobacter cloacae acrA gene by standard disk diffusion method; format: functional; method in brief: as §1
[14] = tested on: Enterobacter cloacae; assay: Antibacterial activity against drug-resistant AcrAB-TolC efflux pump deficient Enterobacter cloacae EcdeltaacrA isolate expressing pACYC184 plasmid by standard disk diffusion method; format: functional; method in brief: as §1
[15] = tested on: Enterobacter cloacae; assay: Antibacterial activity against drug-resistant Enterobacter cloacae EcDC64 isolate expressing pBGS18 plasmid by standard disk diffusion method
[16] = tested on: Enterobacter cloacae; assay: Antibacterial activity against drug-resistant Enterobacter cloacae EcDC64 isolate expressing pAP3 plasmid containing Enterobacter aerogenes acrR gene by standard disk diffusion method

Compound | MIC [1] | MIC [2] | MIC [3] | MIC [4] | MIC [5] | MIC [6] | MIC [7] | MIC [8] | inhibition zone (IZ) [9] | inhibition zone (IZ) [10] | inhibition zone (IZ) [11] | inhibition zone (IZ) [12] | inhibition zone (IZ) [13] | inhibition zone (IZ) [14] | inhibition zone (IZ) [15] | inhibition zone (IZ) [16]
NCC[C@H](O)C(=O)N[C@@H]1C[C@H](N)[C@@H](O[C@H]2O[C@H](CN)[C@@H](O)[C@H](O)[C@H]2O)[C@H](O)[C@H]1O[C@H]1O[C@H](CO)[C@@H](O)[C@H](N)[C@H]1O [AMIKACIN] | 2 µg/mL (≈ 3.42 µM) | 1.5 µg/mL | 0.5 µg/mL (≈ 0.854 µM) | 0.125 µg/mL | 2 µg/mL (≈ 3.42 µM) | 0.5 µg/mL (≈ 0.854 µM) | 1 µg/mL (≈ 1.71 µM) | 2 µg/mL (≈ 3.42 µM) | – | – | – | – | – | – | – | –
CO/N=C(\C(=O)N[C@@H]1C(=O)N2C(C(=O)O)=C(COC(C)=O)CS[C@H]12)c1csc(N)n1 [CEFOTAXIME] | > 256 µg/mL | > 256 µg/mL | > 256 µg/mL | 8 µg/mL | > 256 µg/mL | > 256 µg/mL | > 256 µg/mL | > 256 µg/mL | – | – | – | – | – | – | – | –
CO[C@@]1(NC(=O)Cc2cccs2)C(=O)N2C(C(=O)O)=C(COC(N)=O)CS[C@@H]21 [CEFOXITIN] | > 256 µg/mL | > 256 µg/mL | > 256 µg/mL | > 256 µg/mL | > 256 µg/mL | > 256 µg/mL | > 256 µg/mL | > 256 µg/mL | – | – | – | – | – | – | – | –
CC(C)(O/N=C(\C(=O)N[C@@H]1C(=O)N2C(C(=O)[O-])=C(C[n+]3ccccc3)CS[C@H]12)c1csc(N)n1)C(=O)O [CEFTAZIDIME] | > 256 µg/mL | > 256 µg/mL | > 256 µg/mL | 16 µg/mL | > 256 µg/mL | > 256 µg/mL | > 256 µg/mL | > 256 µg/mL | – | – | – | – | – | – | – | –
CO/N=C(\C(=O)N[C@@H]1C(=O)N2C(C(=O)O)=C(COC(N)=O)CS[C@H]12)c1ccco1 [CEFUROXIME] | > 256 µg/mL | > 256 µg/mL | > 256 µg/mL | 48 µg/mL | > 256 µg/mL | > 256 µg/mL | > 256 µg/mL | > 256 µg/mL | – | – | – | – | – | – | – | –
CC(=O)OCC1=C(C(=O)O)N2C(=O)[C@@H](NC(=O)Cc3cccs3)[C@H]2SC1 [CEPHALOTHIN] | > 256 µg/mL | > 256 µg/mL | > 256 µg/mL | > 256 µg/mL | > 256 µg/mL | > 256 µg/mL | > 256 µg/mL | > 256 µg/mL | – | – | – | – | – | – | – | –
O=C(N[C@H](CO)[C@H](O)c1ccc([N+](=O)[O-])cc1)C(Cl)Cl [CHLORAMPHENICOL] | 8 µg/mL (≈ 24.8 µM) | 0.25 µg/mL | 0.5 µg/mL (≈ 1.55 µM) | 0.047 µg/mL | > 256 µg/mL | > 256 µg/mL | 1 µg/mL (≈ 3.09 µM) | 8 µg/mL (≈ 24.8 µM) | – | – | – | – | – | – | – | –
CCC[C@@H]1C[C@@H](C(=O)N[C@@H]([C@H]2O[C@H](SC)[C@H](O)[C@@H](O)[C@H]2O)[C@H](C)Cl)N(C)C1 [CLINDAMYCIN] | > 256 µg/mL | 6 µg/mL | 2 µg/mL (≈ 4.71 µM) | 1 µg/mL | > 256 µg/mL | 4 µg/mL (≈ 9.41 µM) | 32 µg/mL (≈ 75.3 µM) | > 256 µg/mL | – | – | – | – | – | – | – | –
CC[C@H]1OC(=O)[C@H](C)[C@@H](O[C@H]2C[C@@](C)(OC)[C@@H](O)[C@H](C)O2)[C@H](C)[C@@H](O[C@@H]2O[C@H](C)C[C@H](N(C)C)[C@H]2O)[C@](C)(O)C[C@@H](C)C(=O)[C@H](C)[C@@H](O)[C@]1(C)O [ERYTHROMYCIN] | > 256 µg/mL | 1 µg/mL | 12 µg/mL (≈ 16.4 µM) | 0.094 µg/mL | 128 µg/mL (≈ 174 µM) | 16 µg/mL (≈ 21.8 µM) | 48 µg/mL (≈ 65.4 µM) | > 256 µg/mL | – | – | – | – | – | – | – | –
CC(=O)O[C@H]1C[C@@]2(C)[C@@H](C[C@@H](O)[C@H]3[C@@]4(C)CC[C@@H](O)[C@@H](C)[C@@H]4CC[C@@]32C)/C1=C(\CCC=C(C)C)C(=O)O [FUSIDIC ACID] | – | – | – | – | – | – | – | – | 0 mm | >40 mm | 0 mm | 26 mm | 0 mm | 0 mm | 0 mm | 0 mm
CC(=O)NC[C@H]1CN(c2ccc(N3CCOCC3)c(F)c2)C(=O)O1 [LINEZOLID] | > 256 µg/mL | 4 µg/mL | 8 µg/mL (≈ 23.7 µM) | 0.5 µg/mL | > 256 µg/mL | 4 µg/mL (≈ 11.9 µM) | > 256 µg/mL | > 256 µg/mL | – | – | – | – | – | – | – | –
CCn1cc(C(=O)O)c(=O)c2ccc(C)nc21 [NALIDIXIC ACID] | – | – | – | – | – | – | – | – | 24 mm | 27 mm | 33 mm | 40 mm | 12 mm | 30 mm | 21 mm | 29 mm
CCn1cc(C(=O)O)c(=O)c2cc(F)c(N3CCNCC3)cc21 [NORFLOXACIN] | – | – | – | – | – | – | – | – | 26 mm | 40 mm | 40 mm | 42 mm | 24 mm | 38 mm | 27 mm | 35 mm
CO[C@@H]1[C@@H](OC(N)=O)[C@@H](O)[C@H](Oc2ccc3c(O)c(NC(=O)c4ccc(O)c(CC=C(C)C)c4)c(=O)oc3c2C)OC1(C)C [NOVOBIOCIN] | – | – | – | – | – | – | – | – | 0 mm | 20 mm | 16 mm | 22 mm | 0 mm | 14 mm | 0 mm | 0 mm
Cc1onc(-c2ccccc2)c1C(=O)N[C@@H]1C(=O)N2[C@@H]1SC(C)(C)[C@@H]2C(=O)O [OXACILLIN] | > 256 µg/mL | 48 µg/mL | 96 µg/mL (≈ 239 µM) | 4 µg/mL | > 256 µg/mL | > 256 µg/mL | > 256 µg/mL | > 256 µg/mL | – | – | – | – | – | – | – | –
CCN1CCN(C(=O)N[C@@H](C(=O)N[C@@H]2C(=O)N3[C@@H]2SC(C)(C)[C@@H]3C(=O)O)c2ccccc2)C(=O)C1=O [PIPERACILLIN] | > 256 µg/mL | 192 µg/mL | 192 µg/mL (≈ 371 µM) | 6 µg/mL | > 256 µg/mL | > 256 µg/mL | 96 µg/mL (≈ 185 µM) | > 256 µg/mL | – | – | – | – | – | – | – | –
CO[C@H]1/C=C/O[C@@]2(C)Oc3c(C)c(O)c4c(O)c(c(/C=N/N5CCN(C)CC5)c(O)c4c3C2=O)NC(=O)/C(C)=C\C=C\[C@H](C)[C@H](O)[C@@H](C)[C@@H](O)[C@@H](C)[C@H](OC(C)=O)[C@@H]1C [RIFAMPIN] | – | – | – | – | – | – | – | – | 0 mm | 26 mm | 13 mm | 28 mm | 0 mm | 8 mm | 10 mm | 10 mm
CC[C@H]1OC(=O)[C@H](C)C(=O)[C@H](C)[C@@H](O[C@@H]2O[C@H](C)C[C@H](N(C)C)[C@H]2O)[C@](C)(OC)C[C@@H](C)C(=O)[C@H](C)[C@H]2N(CCCCn3cnc(-c4cccnc4)c3)C(=O)O[C@]12C [TELITHROMYCIN] | – | – | – | – | – | – | – | – | 9 mm | 32 mm | 19 mm | 34 mm | 13 mm | 18 mm | 10 mm | 12 mm
CN(C)[C@@H]1C(O)=C(C(N)=O)C(=O)[C@@]2(O)C(O)=C3C(=O)c4c(O)cccc4[C@@](C)(O)[C@H]3C[C@@H]12 [TETRACYCLINE] | > 256 µg/mL | 64 µg/mL | 64 µg/mL (≈ 144 µM) | 1.5 µg/mL | > 256 µg/mL | 64 µg/mL (≈ 144 µM) | 192 µg/mL (≈ 432 µM) | > 256 µg/mL | – | – | – | – | – | – | – | –
CN(C)c1cc(NC(=O)CNC(C)(C)C)c(O)c2c1C[C@H]1C[C@H]3[C@H](N(C)C)C(O)=C(C(N)=O)C(=O)[C@@]3(O)C(O)=C1C2=O [TIGECYCLINE] | 0.75 µg/mL (≈ 1.28 µM) | 0.125 µg/mL | 0.125 µg/mL (≈ 0.213 µM) | 0.064 µg/mL | 0.75 µg/mL (≈ 1.28 µM) | 0.5 µg/mL (≈ 0.854 µM) | 0.19 µg/mL (≈ 0.324 µM) | 0.38 µg/mL (≈ 0.649 µM) | – | – | – | – | – | – | – | –
NC[C@H]1O[C@H](O[C@H]2[C@H](O)[C@@H](O[C@H]3O[C@H](CO)[C@@H](O)[C@H](N)[C@H]3O)[C@H](N)C[C@@H]2N)[C@H](N)C[C@@H]1O [TOBRAMYCIN] | 1.5 µg/mL (≈ 3.21 µM) | 0.5 µg/mL | 0.125 µg/mL (≈ 0.267 µM) | 0.047 µg/mL | 1.5 µg/mL (≈ 3.21 µM) | 0.25 µg/mL (≈ 0.535 µM) | 0.38 µg/mL (≈ 0.813 µM) | 1 µg/mL (≈ 2.14 µM) | – | – | – | – | – | – | – | –
